# This is a sample that favours compounds with a hit; in the whole collection about 2.1% have one here.
# RanGTP-Imp inh: inhibitors of RanGTP-importin-beta interaction, primary screen, biochemical, FRET, CFP-Ran, YFP-importin-beta, homogeneous; cell-free CFP-Ran/YFP-importin-beta FRET ratio; inhibition, % (test concentration not listed); 300,000 compounds, 1.1% hits; AID 2216, 2009;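 active = more than half of the replicate wells show a fall in the fluorescence ratio signal beyond about 16%, limit read from the data, passing the limit was not always enough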;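 note: 0% = DMSO wells and 100% = Ran loaded with GDP instead of GTP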
# Hck-Nef inh: inhibitors of Nef-activated human Hck kinase, primary screen, biochemical, Z-Lyte FRET, 384-well, Hck-YEEI. inhibition, % at 20 µM. Recombinant Hck-YEEI plus Nef, Z-Lyte FRET kinase assay. AID 463187, 2010. 220,000 compounds, 0.68% hits;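 active = Hck-Nef kinase inhibition above about 50%, limit read from the data; inactive = inhibition below that limit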;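 note: 0% = DMSO with Hck plus Nef and 100% = Hck alone without Nef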
# Tb hexokinase: Trypanosoma brucei hexokinase 1 inhibitors, primary screen, biochemical, G6PDH-coupled NADH absorbance, MLSCN library; hexokinase 1 [Trypanosoma brucei]; recombinant TbHK1, G6PDH-coupled NADH A340; inhibition, % at 10 µM; 220,000 compounds, 0.11% hits;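 active = inhibition of 50% or more in the single-dose primary screen; inactive = inhibition below 50%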
# Runt-SMMHC FRET: inhibitors of RUNX1 Runt–CBFb-SMMHC binding, primary screen, biochemical, FRET, Cerulean-Runt, Venus-CBFb-SMMHC, uHTS; AID 1434, 2008; 220,000 compounds, 0.74% hits; inhibition, % at 20 µM; Cerulean-Runt/Venus-CBFb-SMMHC FRET ratio 530/480, 1 h;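 active = mean inhibition across duplicate retests at 20 µM reaching about 50%, limit read from the data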;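 note: 0% = DMSO wells and 100% = wells with excess untagged CBFb-SMMHC; inhibitors lower the FRET ratio by blocking Runt binding to CBFb-SMMHC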
# Runt-CBFb FRET: inhibitors of RUNX1 Runt–CBFb binding, primary screen, biochemical, FRET, Cerulean-Runt, Venus-CBFb, uHTS; Runt-related transcription factor 1 (Homo sapiens) + Core-binding factor subunit beta …; Cerulean-Runt/Venus-CBFb FRET ratio 530/480, 1 h; inhibition, % at 20 µM; 220,000 compounds, 0.46% hits; AID 1496, 2009;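 active = inhibition over about 50% at 20 µM in the single-dose screen, limit read from the data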;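 note: 0% = DMSO wells and 100% = excess unlabeled CBFb competitor control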
#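 Assay system: Cerulean-Runt domain fusion protein, energy donor; Signal: fluorescence energy transfer, 422 nm excitation, 530/480 nm emission; Timing: 1 h compound exposure, room temperature; Control set: unlabeled CBFb; Medium: Tris buffer pH 7.5 with salts and BSA; Compound: single test concentration of 20 µM, 1% DMSO final; Probe or stimulus: Venus-CBFb 100 nM.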
# p97 inhibitor: inhibitors of human p97 ATPase, primary screen, biochemical. Transitional endoplasmic reticulum ATPase (Homo sapiens), P55072. recombinant p97 ATPase, Kinase-Glo ATP luminescence, 3 h. inhibition, % at 8 µM. 220,000 compounds, 0.42% hits. AID 1481, 2009; in the data active = inhibition above about 15%;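 note: 0% = DMSO vehicle and 100% = wells lacking enzyme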
# Target sequence (P55072 whole entry, looked up): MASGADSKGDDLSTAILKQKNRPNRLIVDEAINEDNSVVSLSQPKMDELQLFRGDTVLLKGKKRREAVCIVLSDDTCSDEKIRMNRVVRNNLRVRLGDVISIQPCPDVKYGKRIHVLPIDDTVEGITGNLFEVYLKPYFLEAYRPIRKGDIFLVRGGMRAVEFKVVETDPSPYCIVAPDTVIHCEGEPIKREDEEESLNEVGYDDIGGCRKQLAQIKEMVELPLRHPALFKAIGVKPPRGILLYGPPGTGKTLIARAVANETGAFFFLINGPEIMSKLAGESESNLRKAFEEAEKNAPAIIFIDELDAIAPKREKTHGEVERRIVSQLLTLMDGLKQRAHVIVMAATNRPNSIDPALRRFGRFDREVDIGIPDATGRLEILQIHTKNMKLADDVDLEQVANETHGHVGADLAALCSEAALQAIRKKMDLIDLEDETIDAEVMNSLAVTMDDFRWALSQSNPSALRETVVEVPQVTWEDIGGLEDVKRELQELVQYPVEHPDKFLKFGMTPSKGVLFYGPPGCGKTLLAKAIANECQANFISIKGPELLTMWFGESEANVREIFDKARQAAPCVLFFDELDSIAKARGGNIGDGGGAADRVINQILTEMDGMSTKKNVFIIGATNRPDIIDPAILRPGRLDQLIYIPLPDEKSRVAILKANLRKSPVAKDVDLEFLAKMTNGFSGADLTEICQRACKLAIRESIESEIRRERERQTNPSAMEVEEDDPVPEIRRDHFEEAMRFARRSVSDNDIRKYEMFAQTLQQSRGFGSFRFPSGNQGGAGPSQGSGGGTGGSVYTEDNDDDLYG
# YIC FRET counter: YIC intramolecular FRET probe signal interference, dose response, counter-screen for RanGTP-importin-beta inhibitor project, biochemical, fluorescence FRET; shares compounds with RanGTP-Imp inh; Purified YIC probe, intramolecular FRET ratio YFP/CFP; IC50, µM; 1,000 compounds, 40% hits; AID 435026, 2010;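 active = fitted half-maximal inhibitory concentration no more than tenfold above the top dose tested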
# * = called active by the depositor; ? = inconclusive; nt = not tested or not shown.
SMILES,RanGTP-Imp inh,Hck-Nef inh,Tb hexokinase,Runt-SMMHC FRET,Runt-CBFb FRET,p97 inhibitor,YIC FRET counter
NS(=O)(=O)c1ccc(Nc2nc(-c3ccc(O)cc3)cs2)cc1,3,2,-12,-3,4,7,nt
COc1cc2c(cc1OC)CN(Cc1cc(=O)oc3c(C)c(C)ccc13)CC2,20*,4,-13,-41,-17,1,>50
C/C(=N\NC(=O)c1ccc([N+](=O)[O-])cc1)c1c(O)cc(C)oc1=O,2,21,-14,2,0,3,nt
C/C(N)=C(/C#N)C(=O)COc1ncnc2ccccc12,22*,0,8,nt,nt,10,>50
CC(=O)c1ccc(COC(=O)c2cc3ccccc3oc2=O)cc1,3,nt,nt,nt,nt,nt,nt
Cc1nc(C)c(C(=O)NCc2ccccc2Cl)o1,0,-1,2,-5,0,3,nt
COC(=O)CCCC(=O)N1CCC(CCC(=O)NC2CC2)CC1,2,nt,nt,nt,nt,nt,nt
CCCCc1cc(-c2n[nH]c(=S)o2)c2ccccc2n1,20*,nt,nt,nt,nt,nt,>50
COc1cccc(CN2CCNC(=O)C2CC(=O)NCCc2ccccn2)c1 (stereo unspecified),-3,-1,-3,-3,2,0,nt
CN1CCN(c2ccc(S(=O)(=O)N3CCCCC3)cc2NC(=O)Cc2ccc(Cl)cc2)CC1,40*,0,-6,-2,-4,3,>50
O=C1/C(=C/c2cccs2)Sc2ccccc21,19*,6,-8,-3,-1,2,?
O=C(C1CCCCC1)N1CC(=O)N2CCc3ccccc3C2C1 (stereo unspecified),21*,-1,3,3,0,2,>50
C=CCNc1sc(C(=O)c2ccc(Br)s2)c(N)c1C#N,19*,1,-20,-24,-2,-5,5.6*
C=CCNC(=O)c1cccc(OC2CCN(CC(C)(C)C)CC2)c1,18*,nt,nt,nt,nt,nt,>50
Cc1cc(-c2nnc(CCC(=O)NCc3cccc(C(F)(F)F)c3)o2)no1,4,nt,nt,nt,nt,nt,nt
C=CCn1c(SCCOc2ccc(OC)cc2)nnc1C(CO)NC(=O)c1ccc(OC)cc1 (stereo unspecified),19*,-11,4,-5,2,1,>50
N#C/C(=C\c1ccc(OCCN2CCOCC2)cc1)C(=O)Nc1ccccc1,2,nt,nt,nt,nt,nt,nt
Cc1ccc(-c2cc(-c3ccccc3)[nH]c(=S)c2C#N)cc1,-1,1,-10,1,5,4,nt
Cc1sc2ncn(CC(=O)NCCCC(=O)N3CCN(Cc4ccc5c(c4)OCO5)CC3)c(=O)c2c1C,28*,-12,-6,0,-1,0,>50
Cc1ccc2cc(C#N)c(NCCCNC(=O)C3CCCO3)nc2c1 (stereo unspecified),6,21,-5,43,14,-3,nt
Cc1ccc2c(c1)cc1c(=O)[nH]ncn12,-3,4,-13,1,0,-2,nt
Nc1ccnc(=O)[nH]1,0,nt,nt,nt,nt,nt,nt
CCS(=O)(=O)c1nc(S(=O)(=O)c2ccc(C)cc2)c(NCc2ccccn2)s1,16*,-1,-13,-4,8,5,>50
Cn1cnnc1SCC(=O)c1cc2ccccc2oc1=O,18*,-1,-3,5,13,-2,>50
O=C1NCCCCC1NS(=O)(=O)c1ccc(F)c(F)c1 (stereo unspecified),6,7,-3,3,0,-4,nt
O=c1nc(-c2ccccc2Cl)c2cc(F)ccc2[nH]1,25*,nt,nt,nt,nt,nt,>50
Cc1ccc(S(=O)(=O)c2cc3c(=O)n4cccc(C)c4nc3n(C3CCCCC3)c2=N)cc1,34*,nt,nt,nt,nt,nt,3.9*

# Screening results as filed in PubChem BioAssay.
